Laboratory results: ChEMBL document CHEMBL5316278, “Chemical Blockage of the Mitochondrial Rhomboid Protease PARL by Novel Ketoamide Inhibitors Reveals Its Role in PINK1/Parkin-Dependent Mitophagy” (J Med Chem, 2023)
Active and inactive are the calls of the source. No cut-off for these calls is given here. *1 amine or outer side, *2 acyl side, *3 side chain or, on linkers, in order; H or OH if unused. Where a SMILES comes first, the peptide text is derived from it. [ ]: non-standard residue; d: D form. The star is where a group is joined. NH(4-phenylbutyl) = c1ccc(CCCCN*)cc1; X1 = C[C@H](N[*:1])C(=O)C(=O)[*:2]

Columns and labels:
[1] = target: T1, Presenilin-associated rhomboid-like protein, mitochondrial (Homo sapiens) (UniProt Q9H300); assay: Inhibition of human PARL expressed in human T-REx-293 cells overexpressing PINK1 transfected with mito-mCherry and Parkin-mEGFP assessed as Parkin recruitment in mitochondria at 5 uM incubated for 3 hrs by fluorescence based microscopic analysis
T1 sequence (whole entry): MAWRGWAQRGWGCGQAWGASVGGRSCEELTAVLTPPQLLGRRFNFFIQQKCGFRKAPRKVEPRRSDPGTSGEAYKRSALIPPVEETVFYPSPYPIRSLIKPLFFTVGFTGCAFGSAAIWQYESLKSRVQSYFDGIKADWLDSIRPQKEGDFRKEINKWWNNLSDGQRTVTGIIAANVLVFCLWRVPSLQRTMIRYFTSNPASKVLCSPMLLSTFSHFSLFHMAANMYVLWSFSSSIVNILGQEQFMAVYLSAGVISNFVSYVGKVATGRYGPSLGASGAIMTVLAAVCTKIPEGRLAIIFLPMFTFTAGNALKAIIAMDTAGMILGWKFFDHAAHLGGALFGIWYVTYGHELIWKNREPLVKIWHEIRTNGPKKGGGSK
Summary of the method: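 PINK1-induced HEK293 T-REx cells on poly-L-lysine slides were co-transfected with mito-mCherry and Parkin-mEGFP using PEI. Nuclei were stained with Hoechst (1 μg/mL) before treatment, and cells were treated for 3 h alongside DMSO, CCCP and Antimycin A. Parkin colocalisation with mitochondria was judged by fluorescence microscopy and line-scan pixel intensity plots.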

[2] = target: T1, Presenilin-associated rhomboid-like protein, mitochondrial (Homo sapiens); assay: Inhibition of human PARL expressed in human T-REx-293 cells overexpressing PINK1 transfected with HA-Parkin-IRES-GFP assessed as increase in Parkin level in mitochondrial fraction at 5 uM incubated for 22 hrs by immunoblot analysis; type: mitochondria
Summary of the method: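 PINK1-induced HEK293 T-REx cells were transiently transfected with HA-Parkin-IRES-GFP (100 ng per 6-well, linear PEI). They were treated for 22 h, with DMSO, CCCP (10 μM, 3 h) and Antimycin A (30 μM, 3 h) as comparators. Cells were fractionated into cytosolic and mitochondrial fractions and immunoblotted (AIF, β-actin controls); n = 3, unpaired t-test.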

HEK-293T = assay: Disruption of mitochondrial membrane potential in human HEK293T cells at 5 uM incubated for 3 hrs by JC-1 staining method; type: functional, cell-based
[3] = target: T1, Presenilin-associated rhomboid-like protein, mitochondrial (Homo sapiens); assay: Inhibition of human PARL expressed in human Flp-In-T-REx-293 cells overexpressing PINK1 assessed as stabilization of 62 kDa PINK1 by measuring its inner mitochondrial level at 5 uM incubated for 3 hrs followed by proteinase K treatment by immunoblot analysis; type: cell-based
Summary of the method: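 PINK1 was induced in HEK293 T-REx cells by doxycycline and treated for 3 h, with DMSO and CCCP as comparators. Mitochondria were isolated at 4 °C in EGTA-free isolation buffer and exposed to proteinase K for 1 h, then PMSF (2.5 mM, 15 min). PINK1 forms were read by immunoblot, with AIF and VDAC as fractionation controls.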

[4] = target: T1, Presenilin-associated rhomboid-like protein, mitochondrial (Homo sapiens); assay: Inhibition of human PARL expressed in human Flp-In-T-REx-293 cells overexpressing PINK1 with OMA1 knockdown assessed as stabilization of 53 kDa PINK1 at 10 uM incubated for 8 hrs by immunoblot analysis; type: cell-based
Summary of the method: (§1)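 PINK1-inducible HEK293 T-REx cells were transfected with 20 nM siRNA using RNAiMAX and analysed five days later. PINK1 was induced with doxycycline. Cells were treated for 8 h with 10 μM or DMSO. Read-out was immunoblot, with β-actin as loading control.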

[5] = target: T1, Presenilin-associated rhomboid-like protein, mitochondrial (Homo sapiens); assay: Inhibition of human PARL expressed in human HEK293T cells assessed as stabilization of 66 kDa PINK1 at 5 uM incubated for 8 hrs by immunoblot analysis; type: cell-based
Summary of the method: (§2)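 Parental HEK293T cells (endogenous PINK1) were treated for 8 h, with DMSO or CCCP as comparators. Mitochondrial membranes were enriched by hypotonic needle lysis, 100,000 × g pelleting and 100 mM Na2CO3 extraction through a sucrose cushion. PINK1 was then read by immunoblot, with VDAC as fractionation control; n = 3, means ± SEM.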

[6] = target: T1, Presenilin-associated rhomboid-like protein, mitochondrial (Homo sapiens); assay: Inhibition of human PARL expressed in human Flp-In-T-REx-293 cells overexpressing PINK1 assessed as stabilization of 53 kDa PINK1 at outer mitochondrial membrane at 5 uM incubated for 6 hrs followed by proteinase K treatment by immunoblot analysis; type: cell-based
Summary of the method: (§3)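 PINK1 was induced in HEK293 T-REx cells (doxycycline 0.3 μg/mL, 24 h), then treated for 6 h. Cells were lysed directly, or mitochondria were isolated by needle lysis and 10,000 × g centrifugation and digested with proteinase K for 30 min, then 2.5 mM PMSF for 15 min. Read-out was immunoblot, with AIF as fractionation control.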

[7] = target: T1, Presenilin-associated rhomboid-like protein, mitochondrial (Homo sapiens); assay: Inhibition of human PARL expressed in human Flp-In-T-REx-293 cells overexpressing PINK1 assessed as stabilization of 53 kDa PINK1 at 0.1 to 30 uM incubated for 8 hrs by immunoblot analysis; type: cell-based; conditions: dose 0.1-30 µM
Summary of the method: (§4)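 HEK293 T-REx cells with inducible PINK1 were grown in DMEM with 10% FBS, GlutaMAX, pyruvate, hygromycin and blasticidin. PINK1 was induced with 0.3 μg/mL doxycycline for 24 h. Cells were treated for 8 h, with DMSO and CCCP (10 μM, 3 h) as comparators. Cleaved PINK1 forms were resolved by immunoblot of whole-cell samples.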

[8] = target: T1, Presenilin-associated rhomboid-like protein, mitochondrial (Homo sapiens); assay: Inhibition of human PARL expressed in human Flp-In-T-REx-293 cells overexpressing PINK1 assessed as stabilization of 62 kDa PINK1 at 0.1 to 30 uM incubated for 8 hrs by immunoblot analysis; type: cell-based; conditions: dose 0.1-30 µM; summary of the method: as §4
[9] = target: T1, Presenilin-associated rhomboid-like protein, mitochondrial (Homo sapiens); assay: Inhibition of human PARL expressed in human HEK293T cells assessed as stabilization of 62 kDa PINK1 at 5 uM incubated for 8 hrs by immunoblot analysis; type: cell-based; summary of the method: as §2
[10] = target: T1, Presenilin-associated rhomboid-like protein, mitochondrial (Homo sapiens); assay: Inhibition of human PARL expressed in human Flp-In-T-REx-293 cells overexpressing PINK1 with OMA1 knockdown assessed as stabilization of 62 kDa PINK1 at 10 uM incubated for 8 hrs by immunoblot analysis; type: cell-based; summary of the method: as §1
[11] = target: T1, Presenilin-associated rhomboid-like protein, mitochondrial (Homo sapiens); assay: Inhibition of human PARL expressed in human Flp-In-T-REx-293 cells overexpressing PINK1 assessed as stabilization of 66 kDa PINK1 at outer mitochondrial membrane at 5 uM incubated for 6 hrs followed by proteinase K treatment by immunoblot analysis; type: cell-based; summary of the method: as §3
[12] = target: T1, Presenilin-associated rhomboid-like protein, mitochondrial (Homo sapiens); assay: Inhibition of human PARL expressed in human Flp-In-T-REx-293 cells overexpressing PINK1 assessed as stabilization of 66 kDa PINK1 at 0.1 to 30 uM incubated for 8 hrs by immunoblot analysis; type: cell-based; conditions: dose 0.1-30 µM; summary of the method: as §4

Structure (SMILES) | inhibition [1] | inhibition [2] | Activity (HEK-293T) | inhibition [3] | inhibition [4] | inhibition [5] | inhibition [6] | inhibition [7] | inhibition [8] | inhibition [9] | inhibition [10] | inhibition [11] | inhibition [12]
CCCCCC[C@H]1C(=O)O[C@H](C)[C@H](NC(=O)c2cccc(NC=O)c2O)C(=O)O[C@@H](C)[C@@H]1OC(=O)CC(C)C | inactive | Active | – | – | – | – | – | – | – | – | – | – | –
N#CC(C#N)=NNc1cccc(Cl)c1 | – | Active | Active | inactive | – | – | – | – | – | – | – | – | –
CC(=O)N[C@@H](C)C(=O)N[C@H](C(=O)N[C@@H](Cc1ccccc1)C(=O)N[C@@H](CC(C)C)C(=O)N[C@@H](C)C(=O)C(=O)NCCCCc1ccccc1)C(C)C (Ac-AVFL[X1]-{NH(4-phenylbutyl)}) | Active | Active | inactive | Active | Active | Active | inactive | Dose-Dependent Effect | Dose-Dependent Effect | Active | Active | inactive | Dose-Dependent Effect
